Laboratory results from publication PMC3428850 (Molecular cancer therapeutics, 2012).
Where “and” joins values, the source holds several entries; their conditions need not be identical. Identical values can stand only once. Like-named read-outs stand apart in the source and are kept apart here.

Legend:
[1] = system: M059-Fus-1 cells; test: clonogenic survival assay, DNA-PKcs-proficient cells; format: cell-based, human
Summary of the method: (§1)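 Human glioblastoma M059J cells (DNA-PKcs-deficient) and M059-Fus-1 cells (chromosome 8 transfected; G-418 200 μg/ml) in DMEM/10% FBS. Etoposide or doxorubicin alone or with 1 μM test compound, or test compound alone, for 16 h. Reseeded drug-free. Crystal violet colony counts after 10-14 days. Fold enhancement as survival ratio. Means ± SD, n = 3.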

[2] = system: MCF7 cells; test: clonogenic survival assay; format: cell-based, human; conditions: MCF7, 1 μM, 16 hr exposure, single agent
Summary of the method: (§2)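 Cells in RPMI 1640/10% FBS were exposed in 6-well plates for 16 h to etoposide or doxorubicin with or without test compound (1 μM), or to test compound alone. Cells then harvested and reseeded in drug-free medium. Colonies stained with crystal violet after 10-14 days and counted automatically. Fold enhancement = survival with cytotoxic alone / survival with cytotoxic + 1 μM test compound. Means ± SD, n = 3.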

[3] = system: SW620 xenografts; test: anti-tumour efficacy study, SW620 xenografts; format: in vivo, mice
Summary of the method: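 Female athymic CD1-nu/nu mice with s.c. SW620, n = 5/group, treated once tumours were palpable (~5 × 5 mm, day 8-10). Controls: saline i.p. daily. Test compound 10 mg/kg i.p. for 5 days. Etoposide phosphate 11.35 mg/kg i.p. (10 mg/kg etoposide) daily × 5. Combination: test compound i.p. once or twice daily × 5, first dose just before etoposide. Caliper volume a²×b/2; median RTV (day 0 = 1); time to RTV4.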

[4] = system: SW620 cells; test: clonogenic survival assay; format: cell-based, human
[5] = format: in vivo, mice; conditions: for concentration at 60 min / concentration at 120 min: female, CD1-nu/nu (athymic), mouse, intravenous, 12.5 mg/kg
Summary of the method: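 Female athymic CD1-nu/nu mice kept in SPF isolators, bearing MCF7 or SW620 xenografts (650 mm³). Test compound 12.5 mg/kg i.v. in equimolar phosphoric acid/saline, pH 5. Tumours homogenised in PBS (1:3 w/v) on ice. Plasma and tumour concentrations by LC-MS/MS. Means ± SD of 3 mice per time point.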

[6] = plasma pharmacokinetics following different routes of administration; format: in vivo, Balb C mice; conditions: for CL: mice
Summary of the method: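 Female Balb C mice given test compound at 10 mg/kg i.v., i.p. or p.o. Vehicle: equimolar phosphoric acid in sterile saline, final pH 5. Plasma sampled at 5-360 min, 3 mice per time point. Plasma levels by LC-MS/MS. PK parameters calculated from mean values.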

[7] = system: LoVo cells; test: clonogenic survival assay; format: cell-based, human
Summary of the method: as §2

[8] = system: V3-YAC cells; test: clonogenic survival assay, DNA-PKcs-proficient cells; format: cell-based, Chinese hamster
Summary of the method: (§3)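 Chinese hamster ovary V3 cells (DNA-PKcs-deficient) and V3-YAC cells (human DNA-PKcs on YAC; kept under G-418 500 μg/ml) in RPMI 1640/10% FBS. Etoposide alone or with 1 μM test compound, or test compound alone, for 16 h. Reseeded drug-free. Crystal violet colony counts after 10-14 days. Fold enhancement as survival ratio. Means ± SD of 3 independent experiments.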

[9] = system: T47D cells; test: clonogenic survival assay; format: cell-based, human
Summary of the method: as §2

[10] = target: PI-3K δ (Homo sapiens, UniProt O00329); test: cell-free assay, PI-3K isoforms; format: biochemical; conditions: Supplementary Figure 1
[11] = system: V3 cells; test: clonogenic survival assay, DNA-PKcs-deficient cells; format: cell-based, Chinese hamster
Summary of the method: as §3

[12] = system: MCF7 cells; test: cell growth inhibition, SRB assay, 5-day continuous exposure; format: cell-based, human
Summary of the method: (§4)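 Human cancer cells in RPMI 1640 with 10% FBS, penicillin/streptomycin, at 37 °C and 5% CO2. Test compound (10 mM DMSO stock) given by continuous exposure for 5 days. Growth measured by SRB assay. […] Means ± SD of 3 independent experiments.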

[13] = system: M059J cells; test: clonogenic survival assay, DNA-PKcs-deficient cells; format: cell-based, human; conditions: M059J
Summary of the method: as §1

[14] = system: MDA-MB-231 cells; test: clonogenic survival assay; format: cell-based, human
Summary of the method: as §2

[15] = system: PI-3K; test: PI-3K-dependent AKT phosphorylation; format: cell-based, human; conditions: SW620 cells
[16] = system: LoVo cells; test: cell growth inhibition, SRB assay, 5-day continuous exposure; format: cell-based, human
Summary of the method: as §4

[17] = system: MDA-MB-231 cells; test: as above; format: cell-based; conditions: Homo sapiens, MDA-MB-231, 120 h
Summary of the method: as §4

[18] = system: SW620 cells; test: cell growth inhibition, SRB assay, 5-day continuous exposure; format: cell-based, human
[19] = system: MCF7 xenografts; test: anti-tumour efficacy study, MCF7 xenografts; format: in vivo; conditions: MCF7 tumour-bearing mice
[20] = female, Balb C, mouse, ip, 10 mg/kg
[21] = female, Balb C, mouse, iv, 10 mg/kg
[22] = female, Balb C, mouse, po, 10 mg/kg
[23] = 1 μM, 16 hr exposure, single agent

Sequence of PI-3K δ (O00329 whole entry, species assumed, canonical isoform): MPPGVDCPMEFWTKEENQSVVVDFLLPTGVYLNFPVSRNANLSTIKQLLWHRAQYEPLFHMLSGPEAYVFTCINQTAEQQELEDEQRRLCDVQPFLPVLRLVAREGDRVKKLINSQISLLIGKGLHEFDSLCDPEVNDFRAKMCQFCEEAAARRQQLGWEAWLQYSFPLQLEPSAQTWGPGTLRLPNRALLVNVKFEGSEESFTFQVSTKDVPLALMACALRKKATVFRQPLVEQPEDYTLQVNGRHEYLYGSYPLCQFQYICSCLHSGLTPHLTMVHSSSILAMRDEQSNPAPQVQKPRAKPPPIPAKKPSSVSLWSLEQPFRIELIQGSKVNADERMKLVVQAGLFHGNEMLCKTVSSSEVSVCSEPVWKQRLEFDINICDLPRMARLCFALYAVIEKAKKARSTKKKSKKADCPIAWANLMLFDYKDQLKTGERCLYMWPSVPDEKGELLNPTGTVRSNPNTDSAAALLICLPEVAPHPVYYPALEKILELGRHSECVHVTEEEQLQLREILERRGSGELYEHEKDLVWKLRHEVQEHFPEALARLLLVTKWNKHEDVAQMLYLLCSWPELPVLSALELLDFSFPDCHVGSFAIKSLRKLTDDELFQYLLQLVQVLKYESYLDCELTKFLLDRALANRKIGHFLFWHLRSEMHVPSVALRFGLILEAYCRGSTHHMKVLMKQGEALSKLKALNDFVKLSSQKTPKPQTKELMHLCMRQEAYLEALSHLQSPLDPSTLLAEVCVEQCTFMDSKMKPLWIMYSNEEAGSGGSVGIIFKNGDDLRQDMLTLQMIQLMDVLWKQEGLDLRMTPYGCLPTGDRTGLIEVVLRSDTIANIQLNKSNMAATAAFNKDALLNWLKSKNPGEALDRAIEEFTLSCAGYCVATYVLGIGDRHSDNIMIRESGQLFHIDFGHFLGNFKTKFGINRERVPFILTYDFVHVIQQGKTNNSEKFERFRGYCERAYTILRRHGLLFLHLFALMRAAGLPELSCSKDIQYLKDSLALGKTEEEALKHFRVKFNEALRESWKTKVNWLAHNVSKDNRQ
Sequence of PI-3K δ (P27986 whole entry partner, species assumed, canonical isoform): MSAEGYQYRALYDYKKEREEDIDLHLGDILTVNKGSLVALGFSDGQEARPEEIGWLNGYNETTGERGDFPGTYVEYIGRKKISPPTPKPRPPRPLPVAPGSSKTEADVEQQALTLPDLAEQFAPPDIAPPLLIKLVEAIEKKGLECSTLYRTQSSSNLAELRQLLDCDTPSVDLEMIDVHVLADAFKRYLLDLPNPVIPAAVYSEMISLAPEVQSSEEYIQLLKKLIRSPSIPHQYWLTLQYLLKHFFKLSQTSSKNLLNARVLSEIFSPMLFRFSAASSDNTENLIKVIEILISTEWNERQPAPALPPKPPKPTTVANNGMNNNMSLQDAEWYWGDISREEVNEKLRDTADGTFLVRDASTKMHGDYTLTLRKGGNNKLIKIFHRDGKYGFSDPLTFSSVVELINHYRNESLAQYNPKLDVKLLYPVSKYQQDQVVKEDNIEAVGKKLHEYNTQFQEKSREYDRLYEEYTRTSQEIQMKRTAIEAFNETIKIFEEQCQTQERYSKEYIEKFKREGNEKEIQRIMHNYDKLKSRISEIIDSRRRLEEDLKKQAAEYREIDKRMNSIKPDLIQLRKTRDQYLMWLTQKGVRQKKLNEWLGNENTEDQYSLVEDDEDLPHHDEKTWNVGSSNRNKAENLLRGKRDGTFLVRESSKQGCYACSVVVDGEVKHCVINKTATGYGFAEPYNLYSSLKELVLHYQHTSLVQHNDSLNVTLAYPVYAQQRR

For `CCN1CCN(CC(=O)Nc2ccc(-c3cccc4c(=O)cc(N5CCOCC5)oc34)c3sc4ccccc4c23)CC1` [KU-0060648, 2-(4-ethylpiperazin-1-yl)-N-(4-(2-morpholino-4-oxo-4H-chromen-8-yl)dibenzo[b,d]thiophen-1-yl)acetamide], the “fold enhancement of etoposide cytotoxicity” value ([1]; M059-Fus-1, 1 μM KU-0060648, 16 hours) was 4 fold, the “fold enhancement of doxorubicin cytotoxicity” value ([1]; M059-Fus-1, 1 μM KU-0060648, depending on the doxorubicin concentration) was “up to 32 fold” and the “reduction in cell viability, compound alone” value (“reduction in cell viability” for short) ([1]; M059-Fus-1, 1 μM, 16 hours) was < 5%. For the same compound, the “overall cell survival (clonogenic)” value [2] was ≥ 80%, the “maximum body weight loss” value ([3]; SW620 tumour-bearing mice) was “no body weight loss” and the “fold increase of etoposide-induced tumour growth delay” value ([3]; in both SW620 and MCF7 xenografts) was “up to 4.5 fold”. For the same compound, the “Fold enhancement of doxorubicin cytotoxicity (survival cytotoxic alone/survival cytotoxic + 1 μM KU-0060648)” value ([4]; SW620, 100 nM doxorubicin, 16 hr) was 12 fold and 12±8 fold, the “overall cell survival (clonogenic)” value ([4]; SW620, 1 μM, 16 hr exposure, single agent) was ≥ 80% and the “concentration maintained in the tumour” value ([5]; SW620 xenografts, 12.5 mg/kg i.v., for at least 4 hours) was “over 1 μM”. For the same compound, the concentration at 60 min ([5]; plasma) was 2100 ± 500 nM, the concentration at 120 min ([5]; plasma) was 700 ± 200 nM and the concentration at 60 min ([5]; tumour (SW620 xenograft)) was 4900 ± 300 nM. For the same compound, the concentration at 120 min ([5]; tumour (SW620 xenograft)) was 2900 ± 400 nM, the CL ([6]; 10 mg/kg i.p) was 54 mL/min/kg and the CL ([6]; 10 mg/kg p.o) was 35 mL/min/kg. It also gave an AUC(0-inf) [6, 20] of 3150 ng·h/mL, a Cmax [6, 20] of 900 ng/mL and a Tmax [6, 20] of 0.5 h. For the same compound, the bioavailability [6, 20] was 78%, the half-life [6, 20] was 1.77 h and the AUC(0-inf) [6, 21] was 4030 ng·h/mL. It also gave a Cmax [6, 21] of 1900 ng/mL, a Tmax [6, 21] of 0.0833 h and a clearance [6, 21] of 41 mL/min/kg. The half-life [6, 21] was 1.7 h, the AUC(0-inf) [6, 22] was 4780 ng·h/mL and the Cmax [6, 22] was 900 ng/mL. The Tmax [6, 22] was 2 h, the bioavailability [6, 22] was 119% and the half-life [6, 22] was 2.37 h. For the same compound, the “Fold enhancement of doxorubicin cytotoxicity (survival cytotoxic alone/survival cytotoxic + 1 μM KU-0060648)” value ([7]; 100 nM doxorubicin, 16 hr) was 73±29 fold, the “overall cell survival (clonogenic)” value [7, 23] was ≥ 80% and the “fold enhancement of etoposide cytotoxicity” value ([8]; 1 μM KU-0060648, 16 hours) was > 13 fold. For the same compound, the “reduction in cell viability” value ([8]; 1 μM, 16 hours) was < 15%, the “Fold enhancement of doxorubicin cytotoxicity (survival cytotoxic alone/survival cytotoxic + 1 μM KU-0060648)” value ([9]; 100 nM doxorubicin, 16 hr) was 58±35 fold and the “overall cell survival (clonogenic)” value [9, 23] was ≥ 80%. For the same compound, the “potency rank among the four PI-3K isoforms” value [10] was “greatest potency”, the “fold enhancement of etoposide cytotoxicity” value ([11]; V3, 1 μM KU-0060648, 16 hours) was 2.5 fold and the “reduction in cell viability” value ([11]; V3, 1 μM, 16 hours) was < 15%. The GI50 ([12]; Homo sapiens, MCF7, 120 h) was 270 nM, the “total cell growth over 5 days, of DMSO treated controls” value ([12]; MCF7, 1 μM) was 4% and the “inhibition of cell growth” value ([12]; MCF7, 1 μM, 5 days, 1 µM) was > 95% and > 50%. The “fold enhancement of doxorubicin cytotoxicity” value ([13]; 1 μM KU-0060648) was 1.4 fold, the “reduction in cell viability” value ([13]; 1 μM, 16 hours) was < 5% and the “Fold enhancement of doxorubicin cytotoxicity (survival cytotoxic alone/survival cytotoxic + 1 μM KU-0060648)” value ([14]; MDA-MB-231, 100 nM doxorubicin, 16 hr) was 3.8±0.6 fold. The “overall cell survival (clonogenic)” value ([14]; MDA-MB-231, 1 μM, 16 hr exposure, single agent) was 41%, the “inhibition of AKT phosphorylation” value ([15]; at 10 μM) was 42% and the IC50 ([15]; read-out: IC50 PI-3K-mediated AKT phosphorylation, IGF-1 stimulated) was > 10000 nM. The “total cell growth over 5 days, of DMSO treated controls” value ([16]; 1 μM) was 10%, the GI50 ([16]; Homo sapiens, 120 h) was 210 nM and the inhibition at 1 µM ([16]; Homo sapiens, 120 h, read-out: inhibition of cell growth) was > 50%. The GI50 [17] was 1000 nM, the inhibition at 1 µM ([17]; read-out: inhibition of cell growth) was > 50% and the GI50 ([18]; Homo sapiens, SW-620, 120 h) was 950 nM. For the same compound, the “inhibition of cell growth” value ([18]; SW620, 1 μM, 5 days, 1 µM) was > 50% and 50% and the “maximum body weight loss” value [19] was 3%.
